# Assays:
# [1] = system: Mus musculus; assay: In vivo inhibition of S1P1 receptor in mouse assessed as peripheral blood B cells at 1.25 mg/kg, ip after 24 hrs by flow cytometric analysis (reference value: 4.72 +/- 0.53 10^6/ml); format: functional; details: route intraperitoneal
# [2] = system: Mus musculus; assay: In vivo inhibition of S1P1 receptor in mouse assessed as peripheral blood CD8+ cells at 1.25 mg/kg, ip after 24 hrs by flow cytometric analysis (reference value: 0.48 +/- 0.05 10^6/ml); format: functional; details: route intraperitoneal
# [3] = system: Mus musculus; assay: In vivo inhibition of S1P1 receptor in mouse assessed as reduction of peripheral blood CD8+ cells at 1.25 mg/kg, ip after 24 hrs by flow cytometric analysis relative to control; format: functional; details: in the assay text read “CD4+ cells” for “CD8+ cells”, route intraperitoneal
# Summary of the method: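 Compound given intraperitoneally at 1.25 mg/kg in 0.9% NaCl (0.2 mg/mL); blood taken retro-orbitally into EDTA after 24 h. Lymphocytes counted by flow cytometry after red-cell lysis and compared with untreated mice. Mean ± SEM, n ≥ 3 independent experiments; p < 0.05 versus control.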
# [4] = system: Mus musculus; assay: In vivo inhibition of S1P1 receptor in mouse assessed as peripheral blood WBC at 1.25 mg/kg, ip after 24 hrs by flow cytometric analysis (reference value: 8.94 +/- 0.59 10^6/ml); format: functional; details: route intraperitoneal
# [5] = system: Mus musculus; assay: In vivo inhibition of S1P1 receptor in mouse assessed as reduction of peripheral blood CD4+ cells at 1.25 mg/kg, ip after 24 hrs by flow cytometric analysis relative to control
# [6] = molecular target: Sphingosine 1-phosphate receptor 1 (Homo sapiens) (UniProt P21453); assay: Agonist activity at human S1P1 receptor overexpressed in CHO cells assessed as p44/42 MAPK phosphorylation at 1 uM by Western blot analysis; format: cell-based; details: TDE = time-dependent effect
# Sequence of Sphingosine 1-phosphate receptor 1 (Homo sapiens) (P21453 whole entry): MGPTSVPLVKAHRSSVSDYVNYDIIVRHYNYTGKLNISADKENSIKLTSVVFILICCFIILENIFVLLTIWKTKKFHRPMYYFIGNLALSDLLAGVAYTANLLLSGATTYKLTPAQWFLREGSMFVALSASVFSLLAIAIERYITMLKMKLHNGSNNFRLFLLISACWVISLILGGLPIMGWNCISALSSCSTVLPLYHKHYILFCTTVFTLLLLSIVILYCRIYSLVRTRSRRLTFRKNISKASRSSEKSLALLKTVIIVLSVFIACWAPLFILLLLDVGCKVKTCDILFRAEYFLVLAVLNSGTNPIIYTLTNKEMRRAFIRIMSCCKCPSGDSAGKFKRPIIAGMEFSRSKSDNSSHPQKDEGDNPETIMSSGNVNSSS
# Summary of the method: (§1)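 Stably transfected CHO cells overexpressing human S1P1 or S1P3 receptor, serum-starved overnight, then stimulated with test compounds alongside S1P in the same experiment for the indicated times. Cells lysed and lysates resolved on 12% SDS-PAGE gels for Western blot read-out.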
# [7] = molecular target: Sphingosine 1-phosphate receptor 3 (Homo sapiens) (UniProt Q99500); assay: Agonist activity at human S1P3 receptor overexpressed in CHO cells assessed as p44/42 MAPK phosphorylation at 1 uM by Western blot analysis; format: cell-based; details: TDE = time-dependent effect; summary of the method: as §1
# Sequence of Sphingosine 1-phosphate receptor 3 (Homo sapiens) (Q99500 whole entry): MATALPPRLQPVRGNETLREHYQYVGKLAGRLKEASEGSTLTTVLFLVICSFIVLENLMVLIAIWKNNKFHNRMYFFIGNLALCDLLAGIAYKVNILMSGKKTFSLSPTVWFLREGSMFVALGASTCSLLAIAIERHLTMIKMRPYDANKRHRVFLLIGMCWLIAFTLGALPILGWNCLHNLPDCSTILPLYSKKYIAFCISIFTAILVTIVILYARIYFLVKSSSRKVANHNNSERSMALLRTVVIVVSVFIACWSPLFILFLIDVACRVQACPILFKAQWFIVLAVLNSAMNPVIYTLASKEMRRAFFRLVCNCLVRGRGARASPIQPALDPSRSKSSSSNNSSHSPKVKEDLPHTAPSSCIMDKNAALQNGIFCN
# [8] = system: Spleen; assay: Drug uptake in wild type C57BL/6 mouse spleen at 400 KBq/g, iv measured at 10 mins by PET/CT analysis; format: ADME, organism-based; details: in vivo
# Summary of the method: (§2)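 Male C57BL/6 wild-type mice, 13 weeks old, 21−26 g (n = 4), anaesthetised with isoflurane/O₂. 18F tracer given as a tail-vein bolus of 400 kBq/g in 100 μL, flushed with 100 μL saline. Dynamic list-mode PET was acquired, with CT-defined volumes of interest over the organs. Uptake was expressed as counts/mL in the VOI divided by total mouse counts ×100 (%ID/mL). Time-activity curves ran 0−90 min p.i.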
# [9] = system: Mus musculus; assay: Drug uptake in wild type C57BL/6 mouse body parts at 400 KBq/g, iv measured at 90 mins by PET/CT analysis; format: ADME, organism-based; details: in vivo, 1.5 h; summary of the method: as §2
# [10] = system: Lung; assay: Drug uptake in wild type C57BL/6 mouse lung at 400 KBq/g, iv measured at 90 mins by PET/CT analysis; format: ADME, organism-based; details: in vivo, 1.5 h; summary of the method: as §2
# [11] = system: Liver; assay: Drug uptake in wild type C57BL/6 mouse liver at 400 KBq/g, iv measured at 10 mins by PET/CT analysis; format: ADME, organism-based; details: in vivo; summary of the method: as §2
# [12] = system: Bone; assay: Drug uptake in wild type C57BL/6 mouse bone at 400 KBq/g, iv measured at 90 mins by PET/CT analysis; format: ADME, organism-based, Bone element; details: in vivo, 1.5 h; summary of the method: as §2
# [13] = system: Blood; assay: Drug uptake in wild type C57BL/6 mouse blood at 400 KBq/g, iv measured at 90 mins by PET analysis; format: ADME, organism-based; details: in vivo, 1.5 h; summary of the method: as §2
# [14] = system: Kidney; assay: Drug uptake in wild type C57BL/6 mouse kidney at 400 KBq/g, iv measured at 90 mins by PET/CT analysis; format: ADME, organism-based; details: in vivo, 1.5 h; summary of the method: as §2
# [15] = Drug uptake in wild type C57BL/6 mouse myocardium at 400 KBq/g, iv measured at 10 mins by PET/CT analysis; format: ADME, organism-based; details: in vivo; summary of the method: as §2
# [16] = system: Lung; assay: Drug uptake in wild type C57BL/6 mouse lung at 400 KBq/g, iv measured at 20 mins by PET/CT analysis; format: ADME, organism-based; details: in vivo; summary of the method: as §2
# [17] = system: Serum; assay: Metabolic stability in human serum assessed as retention time at 8.7 MBq at 37 degC after 90 mins by HPLC analysis; format: ADME, cell-free; details: 1.5 h
# Summary of the method: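 Formulated 18F tracer (20 μL, 8.7 MBq) was added to 200 μL human serum and incubated at 37 °C. Samples were taken at 10, 30, 60 and 90 min and quenched in MeOH/CH₂Cl₂ 1:1. After centrifugation, supernatants were analysed by C18 radio-HPLC (10−90% CH₃CN/0.1% TFA gradient over 15 min, 1.0 mL/min, 254 nm).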
# [18] = system: Spleen; assay: Drug uptake in wild type C57BL/6 mouse spleen at 400 KBq/g, iv measured at 30 mins by PET/CT analysis; format: ADME, organism-based; details: in vivo, 0.5 h; summary of the method: as §2
compound,measurement,setting,value
NC(CO)(CO)CCc1ccc(CCCCCCCCF)cc1,Activity,[1],1.03 ×10⁶ /ml
same,Activity,[2],0.03 ×10⁶ /ml
same,inhibition in vivo at 1.25 mg/kg,[3],95%
same,Activity,[4],3.04 ×10⁶ /ml
NC(CO)(CO)CCc1ccc(CCCCCCF)cc1,Activity,[1],2.23 ×10⁶ /ml
same,Activity,[2],0.25 ×10⁶ /ml
same,inhibition in vivo at 1.25 mg/kg,[3],59%
same,Activity,[4],4.91 ×10⁶ /ml
NC(CO)(CCc1ccc(CCCCCCCCF)cc1)COP(=O)(O)O (stereo not given),Activity,[1],1.05 ×10⁶ /ml
same,Activity,[2],0.14 ×10⁶ /ml
same,inhibition in vivo at 1.25 mg/kg,[5],89%
same,Activity,[6],tde
same,Activity,[7],tde
same,Activity,[4],3.93 ×10⁶ /ml
CCCCCCCCCCCCC/C=C/[C@@H](O)[C@@H](N)COP(=O)(O)O,Activity,[6],tde
same,Activity,[7],tde
NC(CO)(CO)CCc1ccc(CCCCCC[18F])cc1,Drug uptake,[8],7 %ID/ml
same,Drug uptake,[9],Not Active
same,Drug uptake,[10],4 %ID/ml
same,Drug uptake,[11],25 %ID/ml
same,Drug uptake,[12],Not Active
same,Drug uptake,[13],4 %ID/ml
same,Drug uptake,[14],20 %ID/ml
same,Drug uptake,[15],8 %ID/ml
same,Drug uptake,[16],5 %ID/ml
NC(CO)(CO)CCc1ccc(CCCCCCCC[18F])cc1,Drug uptake,[9],Not Active
same,Drug uptake,[10],4.8 %ID/ml
same,Drug uptake,[11],25 %ID/ml
same,Retention_time,[17],11.15 min
same,Drug uptake,[12],Not Active
same,Drug uptake,[18],7.8 %ID/ml
same,Drug uptake,[13],4 %ID/ml
same,Drug uptake,[14],20 %ID/ml
same,Drug uptake,[15],8.6 %ID/ml
same,Drug uptake,[16],6.4 %ID/ml

# From ChEMBL document CHEMBL3421528, “Synthesis and evaluation of fluorinated fingolimod (FTY720) analogues for sphingosine-1-phosphate receptor molecular imaging by positron emission tomography” (J Med Chem, 2015)
